Laboratory results published in ChEMBL document CHEMBL3425405, “Discovery of Small Molecules for Up-Regulating the Translation of Antiamyloidogenic Secretase, a Disintegrin and Metalloproteinase 10 (ADAM10), by Binding to the G-Quadruplex-Forming Sequence in the 5' Untranslated Region (UTR) of Its mRNA” (J Med Chem, 2015).
Active and inactive are the calls of the source. The calls are words filed in the database; no cut-off is given here.

Legend:
[1] = Binding affinity to 5'-end biotinylated ADAM10 A10-mutant RNA QGRS (unknown origin) by surface plasmon resonance assay method
In short: (§1)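 SPR with 5′-biotinylated A10-RNA-Wt or A10-RNA-Mut immobilized on a neutravidin chip in running buffer (50 mM Tris-HCl pH 7.5, 100 mM KCl). Ligand serial dilutions in running buffer injected at 20 μL/min for association, then dissociation. Chip regenerated with 50 mM NaOH between runs.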

[2] = Binding affinity to 5'-end biotinylated ADAM10 A10-RNA QGRS (unknown origin) by surface plasmon resonance assay method; in short: as §1
[3] = Toxicity against human HeLa cells assessed as reduction in cell viability after 24 hrs by MTT assay; assay type: cell-based
HeLa = experiment: Binding affinity to ADAM10 A10-RNA QGRS (unknown origin) transfected in human HeLa cells assessed as increase in ADAM10 translation efficiency at 2 uM after 24 hrs by Renilla/firefly dual luciferase reporter assay; assay type: cell-based
In short: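 HeLa cells transfected with 0.8 μg A10-Wt, A10-Mut or A10-Del plasmid (G-quadruplex motif upstream of Renilla in psiCHECK-2). Screening: 24 h at a single 2 μM concentration. Follow-up: plasmid for 12 h, then 0, 0.5, 1 or 2.5 μM for 24 h. Renilla normalized to firefly, relative to untreated control; mean ± SD of three independent measurements.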

[4] = Toxicity against APP expressing HEK cells assessed as reduction in cell viability after 48 hrs by MTT assay; assay type: cell-based, HEK293; conditions: human

SMILES | Activity [1] | Kd [2] | IC50 at 24 h [3] | Activity (HeLa) | IC50 at 48 h [4]
COc1cc(/C=C/c2cc(N3CCN(C)CC3)c3ccccc3[n+]2C)ccc1F | inactive | 11.7 µM |  |  | 
C[n+]1c(/C=C/c2ccc(N3CCOCC3)cc2)ccc2ccccc21 | inactive | 15.8 µM | 43.4 µM | 92% | 23.3 µM
CCn1c2ccccc2c2cc(/C=C/c3cc(N4CCCCC4)c4ccccc4n3)ccc21 | inactive | > 50 µM |  |  | 
COc1cc(/C=C/c2ccc3ccccc3[n+]2C)ccc1F | inactive | 18 µM |  |  | 
COc1cc(/C=C/c2cc(N3CCOCC3)c3ccccc3[n+]2C)cc(OC)c1O | inactive | 27.1 µM |  |  | 
CCn1c2ccccc2c2cc(/C=C/c3cc(N4CCCCC4)c4ccccc4[n+]3C)ccc21 | inactive | > 50 µM |  |  | 
CN1CCN(c2cc(/C=C/c3ccc(O)cc3)[n+](C)c3ccccc23)CC1 | inactive | 8.4 µM |  |  | 
C[n+]1c(/C=C/c2ccccc2)ccc2ccccc21 | inactive | > 50 µM | > 50 µM | 101% | > 50 µM
COc1cc(/C=C/c2cc(N3CCN(C)CC3)c3ccccc3[n+]2C)cc(OC)c1OC | inactive | 10.9 µM |  |  | 
C[n+]1c(/C=C/c2cc([N+](=O)[O-])ccc2O)ccc2ccccc21 | inactive | 46.3 µM |  |  | 
CCn1c2ccccc2c2cc(/C=C/c3cc(N4CCN(CCO)CC4)c4ccccc4[n+]3C)ccc21 | inactive | 32.1 µM |  |  | 
CN1CCN(c2cc(/C=C/c3cc4ccccc4[nH]3)[n+](C)c3ccccc23)CC1 | inactive | 1.8 µM | > 50 µM | 116% | 18.6 µM
CCn1c2ccccc2c2cc(/C=C/c3ccc4ccccc4n3)ccc21 | inactive | > 50 µM |  |  | 
CN1CCN(c2cc(/C=C/c3ccc(N4CCOCC4)cc3)nc3ccccc23)CC1 | inactive | 47.6 µM |  |  | 
C[n+]1c(/C=C/c2cc3ccccc3[nH]2)ccc2ccccc21 | inactive | 3.4 µM | > 50 µM | 119% | 12.4 µM
COc1cc(/C=C/c2cc(N3CCN(C)CC3)c3ccccc3[n+]2C)ccc1N1CCOCC1 | inactive | 33 µM |  |  | 
C[n+]1c(/C=C/c2cc([N+](=O)[O-])ccc2O)cc(N2CCCCC2)c2ccccc21 | inactive | > 50 µM |  |  | 
COc1cc(/C=C/c2cc(N3CCN(C)CC3)c3ccccc3[n+]2C)cc(OC)c1O | inactive | 16.5 µM | > 50 µM | 108% | 25.8 µM
CN1CCN(c2cc(/C=C/c3cc([N+](=O)[O-])ccc3O)[n+](C)c3ccccc23)CC1 | inactive | 16.3 µM | > 50 µM | 98.7% | 21.5 µM
CCn1c2ccccc2c2cc(/C=C/c3cc(N4CCN(C)CC4)c4ccccc4n3)ccc21 | inactive | > 50 µM |  |  | 
C[n+]1c(/C=C/c2ccc(O)cc2)ccc2ccccc21 | inactive | 15.9 µM |  |  | 
CCn1c2ccccc2c2cc(/C=C/c3cc(N4CCN(CCN(C)C)CC4)c4ccccc4[n+]3C)ccc21 | inactive | > 50 µM |  |  | 
COc1cc(/C=C/c2ccc3ccccc3[n+]2C)ccc1N1CCOCC1 | inactive | 28.2 µM | 32.8 µM | 102% | 49.1 µM
CN1CCN(c2cc(/C=C/c3ccccc3)[n+](C)c3ccccc23)CC1 | inactive | 33.3 µM | > 50 µM | 91.5% | 36.3 µM
COc1cc(/C=C/c2cc(N3CCCCC3)c3ccccc3[n+]2C)cc(OC)c1O | inactive | 25 µM |  |  | 
CN1CCN(c2cc(/C=C/c3ccc(N4CCOCC4)cc3)[n+](C)c3ccccc23)CC1 | inactive | 2.6 µM | > 50 µM | 137% | 29.3 µM
COc1cc(/C=C/c2ccc3ccccc3[n+]2C)cc(OC)c1O | inactive | 20.5 µM |  |  | 
COc1cc(/C=C/c2ccc3ccccc3[n+]2C)cc(OC)c1OC | inactive | 9.3 µM |  |  | 
CCn1c2ccccc2c2cc(/C=C/c3cc(N4CCN(CCCN(C)C)CC4)c4ccccc4[n+]3C)ccc21 | inactive | 45 µM |  |  | 
C[n+]1c(/C=C/c2cc([N+](=O)[O-])ccc2O)cc(N2CCOCC2)c2ccccc21 | inactive | > 50 µM | 17.3 µM |  | 
